Our source for the IC50 and inhibition values is ChEMBL document CHEMBL3414420, “Synthesis of xanthohumol analogues and discovery of potent thioredoxin reductase inhibitor as potential anticancer agent” (J Med Chem, 2015).

One test deals with A549. As to the kind of experiment: Cytotoxicity against human A549 cells assessed as inhibition of cell proliferation after 72 hrs by MTT assay. The test is classed as functional, cell-based. Particulars: A549, 72 h. The method, boiled down: (§1)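 Cells, 5×10^3 per well, exposed in triplicate at 37 °C; DMSO-only wells as controls (0.1% v/v DMSO in all cell work). After 68 h, MTT (5 mg/mL stock) was added for a further 4 h. Overnight solubilisation at 37 °C in 10% SDS/5% isobutanol/0.1% HCl, then A570 read.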
On the technique in general: Tetrazolium assays rely on reduction of a dye to a coloured formazan, in cell work by metabolically active cells.

A further test deals with HepG2. As to the kind of experiment: Cytotoxicity against human HepG2 cells assessed as inhibition of cell proliferation after 72 hrs by MTT assay. Format: functional, cell-based. Particulars: HepG2, 72 h. The method, boiled down: as §1
The next test has as its system HeLa. As to the kind of experiment: Cytotoxicity against human HeLa cells assessed as inhibition of cell proliferation after 72 hrs by MTT assay. The test is classed as functional, cell-based. The method, boiled down:
as §1

Test [1] in a line: Cytotoxicity against human […] cells assessed as inhibition of cell proliferation after 72 hrs by MTT assay. The test is classed as functional, cell-based. The method, boiled down:
as §1

Test [2] is described as follows: Cytotoxicity against human HL60 cells assessed as inhibition of cell proliferation after 72 hrs by MTT assay. The test is classed as functional, cell-based. Particulars: HL-60, 72 h. The method, boiled down: as §1
The target in test [3] is Thioredoxin reductase 1 (Rattus norvegicus) (UniProt O89049). As to the kind of experiment: In vitro inhibition of NADPH-reduced TrxR (unknown origin) after 2 hrs incubation by microplate reader.
Test [4] is described as follows: In vitro inhibition of TrxR U498C mutant (unknown origin) up to 40 uM after 2 hrs incubation by microplate reader.
In test [5] the target is T1, Thioredoxin reductase (Homo sapiens, UniProt Q16881+Q9NNW7+Q86VQ6). As to the kind of experiment: Inhibition of TrxR in human HeLa cells after 48 hrs by TRFS-green based fluorescence microscopy. Format: cell-based. The method, boiled down:
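Live HeLa cells exposed to compound for 44 h, then to TRFS-green (10 μM) for a further 4 h. Green fluorescence, which tracks cellular TrxR activity, imaged alongside phase contrast.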

The target of test [6] is T1, Thioredoxin reductase. As to the kind of experiment: Inhibition of TrxR in human HeLa cells by Trx-mediated insulin reduction assay.
The target of test [7] is T1, Thioredoxin reductase. As to the kind of experiment: Inhibition of TrxR in human HeLa cells after 48 hrs by end point reduction assay. Format: cell-based. The method, boiled down: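 HeLa cells treated 48 h, lysed in RIPA buffer and protein measured by Bradford. Lysate (20 μg) incubated 30 min at 37 °C with 0.3 mM insulin, 660 μM NADPH and 15 μM E. coli Trx (pH 7.6). Stopped with DTNB in 6 M guanidine-HCl; A412 minus Trx-free blank, as % of DMSO control.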

One may read the IC50 as the concentration at which inhibition is half-maximal.

SMILES strings stand for the structures. Calls of active or inactive are those of the source. The rule behind the calls is not given here. A value given as a limit tells only on which side of the number the result lay.

Chain of Thioredoxin reductase 1 (Rattus norvegicus) (O89049 whole entry, looked up): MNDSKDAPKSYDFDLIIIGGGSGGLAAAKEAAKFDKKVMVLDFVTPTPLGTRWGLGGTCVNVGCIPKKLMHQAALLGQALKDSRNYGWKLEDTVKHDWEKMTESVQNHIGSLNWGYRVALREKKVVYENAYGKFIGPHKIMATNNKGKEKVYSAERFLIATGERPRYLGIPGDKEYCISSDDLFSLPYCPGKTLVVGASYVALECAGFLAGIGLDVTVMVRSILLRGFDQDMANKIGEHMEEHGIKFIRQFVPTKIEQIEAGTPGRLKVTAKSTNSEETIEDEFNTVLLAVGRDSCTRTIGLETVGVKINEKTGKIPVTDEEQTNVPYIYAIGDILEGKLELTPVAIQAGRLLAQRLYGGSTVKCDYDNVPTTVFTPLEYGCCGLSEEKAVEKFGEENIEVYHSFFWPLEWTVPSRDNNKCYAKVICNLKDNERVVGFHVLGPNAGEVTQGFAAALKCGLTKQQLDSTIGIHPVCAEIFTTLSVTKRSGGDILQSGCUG

`COc1cc(/C=C/C(=O)c2c(OC)cc(OC)cc2OC)cc(OC)c1`: the IC50 in the test on A549 worked out at 10.1 µM; in the test with HepG2, 9 µM; in the test on HeLa, 9.2 µM.

As to `COc1cc(O)c(CC=C(C)C)c(O)c1C(=O)/C=C/c1ccc(O)c(O)c1`, the IC50 in the test on A549 was 16.1 µM; in the test with HepG2, 15.2 µM; in the test with HeLa, 38.1 µM.

Regarding `COc1cc(OC)c(C(=O)/C=C/c2ccc(C(F)(F)F)cc2)c(OC)c1`, the IC50 with A549 was 14.2 µM; in test [1], 15.7 µM; in [2], 6.5 µM; in the test on HepG2, 9.7 µM; in the test on HeLa, 5.1 µM. The inhibition entry in test [3] is “Active”.

Regarding `COc1cc(O)c(CC=C(C)C)c(O)c1C(=O)/C=C/c1ccc(C(F)(F)F)cc1`, the IC50 in the test with A549 was 11.1 µM; in test [1], 10.7 µM; in test [2], 5.3 µM; with HepG2, 6.5 µM; in the test with HeLa, 6.8 µM. In addition, the inhibition entry in test [3] was “Active”.

With `COc1cc(O)cc(O)c1C(=O)/C=C/c1ccc(O)c(O)c1`, the half-maximal inhibitory concentration (IC50) in the test on A549 turned out to be 11.8 µM; in the test with HepG2, 28.7 µM; with HeLa, 21.3 µM.

`COc1cc(O)cc(O)c1C(=O)/C=C/c1ccc(C(F)(F)F)cc1`: the IC50 with A549 was 15.4 µM; in the test with HepG2, 14.1 µM; in the test with HeLa, 9.5 µM.

On to `COc1ccc(/C=C/C(=O)c2c(O)cc(O)cc2OC)cc1OC`, for which the IC50 is above 50 µM with A549, 18.5 µM in the test with HepG2 and 49.5 µM in the test with HeLa.

Regarding `COc1cc(OC)c(C(=O)/C=C/c2ccccc2OC)c(OC)c1`, the IC50 with A549 was determined as 19.8 µM; in the test on HepG2, 16.3 µM; with HeLa it was 19.6 µM.

As to `COc1cc(OC)c(OC)cc1/C=C/C(=O)c1c(O)cc(O)cc1OC`, the IC50 with A549 stood at 34.2 µM; with HepG2, 18.7 µM; in the test on HeLa, 37.8 µM.

In the case of `COc1cc(OC)c(C(=O)/C=C/c2ccc(N)cc2)c(OC)c1`, the values for the IC50 with A549, with HepG2 and in the test on HeLa were above 50 µM, 45.2 µM and above 50 µM, respectively.

As to `COc1cc(O)cc(O)c1C(=O)/C=C/c1ccc(Cl)cc1`, the IC50 was found to be 18.2 µM with A549, 12.2 µM in the test with HepG2 and 17 µM in the test with HeLa.

For the molecule `COc1cc(OC)c(C(=O)/C=C/c2ccc(O)c(OC)c2)c(OC)c1`, the IC50 with A549 was determined as 43.8 µM; with HepG2, 17 µM; in the test on HeLa it was 44.9 µM.

In the case of `COc1cc(O)cc(O)c1C(=O)/C=C/c1ccc(O)cc1` [HELICHRYSETIN], the values for the IC50 in the test on A549, in the test on HepG2 and with HeLa were above 50 µM, 40.2 µM and 48.1 µM, respectively.

Turning to `COc1cc(OC)c(C(=O)/C=C/c2ccc(OC)c(OC)c2)c(OC)c1`, the results for the 50% inhibitory concentration (IC50) in the test on A549, in the test on HepG2 and in the test with HeLa were 39.1 µM, 11.6 µM and 18.1 µM, respectively.

With `COc1cc(OC)c(OC)cc1/C=C/C(=O)c1c(OC)cc(O)c(CC=C(C)C)c1O`, the IC50 was 14.4 µM with A549, above 50 µM in the test with HepG2 and above 50 µM in the test with HeLa.

For `COc1ccc(/C=C/C(=O)c2c(O)cc(O)cc2OC)cc1`, the IC50 with A549 is above 50 µM; in the test on HepG2, 18.1 µM; in the test with HeLa, 47.7 µM.

Turning to `COc1cc(/C=C/C(=O)c2c(OC)cc(O)c(CC=C(C)C)c2O)cc(OC)c1OC`, the IC50 with A549, with HepG2 and in the test on HeLa was above 50 µM in each case.

`COc1cc(O)c(CC=C(C)C)c(O)c1C(=O)/C=C/c1cccc([N+](=O)[O-])c1`: the IC50 is 15 µM in the test on A549, 16.6 µM in the test with HepG2 and 16.5 µM in the test with HeLa.

As to `COc1ccccc1/C=C/C(=O)c1c(OC)cc(O)c(CC=C(C)C)c1O`, the concentration for half-maximal inhibition (IC50) in the test with A549 is 12.5 µM; in the test with HepG2, 14.6 µM; in the test with HeLa it was 19.7 µM.

As for `COc1ccc(/C=C/C(=O)c2c(OC)cc(O)c(CC=C(C)C)c2O)cc1`, the IC50 was 38 µM with A549, 32.4 µM in the test with HepG2 and above 50 µM with HeLa.

As to `COc1cc(OC)c(C(=O)/C=C/c2cccc([N+](=O)[O-])c2)c(OC)c1`, the inhibition entry in test [4] was “inactive”. Further, the inhibition entry at Thioredoxin reductase [5] and on Thioredoxin reductase [7] was “Dose-dependent effect” in each case. The IC50 at Thioredoxin reductase [6] stood at 3.5 µM; in test [3], 12.8 µM.

With `COc1cc(OC)c(C(=O)/C=C/c2ccc(Cl)cc2)c(OC)c1`, the inhibition entry in test [3] was “Active”.

Take `COc1cc(OC)c(C(=O)/C=C/c2ccc(O)c(O)c2)c(OC)c1`: the IC50 in the test with A549 was 8.2 µM; in the test with HepG2 it was 27.5 µM; in the test with HeLa it was 15.8 µM.

`COc1cc(O)cc(O)c1C(=O)/C=C/c1cccc([N+](=O)[O-])c1`: the IC50 in the test on A549 amounted to 36.8 µM; in test [1], 20.1 µM; in test [2], 5.9 µM; in the test with HepG2 it was 16.3 µM; in the test with HeLa it was 15.5 µM. Besides, in [3], the inhibition entry is “Active”.

In the case of `COc1cc(/C=C/C(=O)c2c(O)cc(O)cc2OC)cc(OC)c1`, the values for the IC50 with A549, with HepG2 and in the test with HeLa were 34 µM, 17.6 µM and 13.3 µM, respectively.

For `COc1cc(OC)c(C(=O)/C=C/c2ccc(C)cc2)c(OC)c1`, the IC50 with A549 came to 15 µM; in the test with HepG2, 18.4 µM; with HeLa, 17 µM.

Regarding `COc1cc(O)c(CC=C(C)C)c(O)c1C(=O)/C=C/c1ccc(Cl)cc1`, the results for the IC50 in the test with A549, in the test with HepG2 and in the test on HeLa were 11.8 µM, 10.1 µM and 16.5 µM, respectively.

Turning to `COc1cc(/C=C/C(=O)c2c(O)cc(O)cc2OC)cc(OC)c1OC`, the IC50 amounted to 28.4 µM in the test on A549, 20.4 µM in the test on HepG2 and 18.9 µM with HeLa.

`COc1cc(O)c(CC=C(C)C)c(O)c1C(=O)/C=C/c1ccc([N+](=O)[O-])cc1`: the figures for the IC50 in the test on A549, in the test with HepG2 and in the test on HeLa were 31.2 µM, 12.4 µM and 29.7 µM, respectively.

Regarding `COc1cc(O)c(CC=C(C)C)c(O)c1C(=O)/C=C/c1ccc(O)cc1` [XANTHOHUMOL], the IC50 in the test on A549 is 30.5 µM; against Thioredoxin reductase [6] it was above 40 µM; with HepG2 it was 35 µM; in the test with HeLa it was 40.4 µM.

For the molecule `COc1cc(OC)c(C(=O)/C=C/c2cc(OC)c(OC)cc2OC)c(OC)c1`, the concentration for half-maximal inhibition (IC50) in the test on A549 worked out at 45.1 µM; with HepG2 it was 23.8 µM; with HeLa it was 40.5 µM.

Take `COc1ccc(/C=C/C(=O)c2c(OC)cc(O)c(CC=C(C)C)c2O)cc1OC`: the IC50 in the test with A549 was 15.7 µM; with HepG2, 13.8 µM; in the test with HeLa, 27.7 µM.

As for `COc1cc(O)cc(O)c1C(=O)/C=C/c1ccc(C)cc1`, the IC50 with A549, in the test on HepG2 and in the test on HeLa was above 50 µM in each case.

On to `COc1cc(OC)c(C(=O)/C=C/c2cc(OC)c(OC)c(OC)c2)c(OC)c1`, for which the IC50 with A549 stood at 22.3 µM; with HepG2, 16.5 µM; with HeLa it was 9.9 µM.

Take `COc1cc(OC)c(C(=O)/C=C/c2ccc(O)cc2)c(OC)c1`: the half-maximal inhibitory concentration (IC50) with A549 is 49.4 µM; in the test on HepG2, 37 µM; in the test on HeLa it was 40.6 µM.

Turning to `COc1ccc(/C=C/C(=O)c2c(OC)cc(O)c(CC=C(C)C)c2O)c(OC)c1OC`, the values for the IC50 with A549, in the test on HepG2 and in the test on HeLa were 18 µM, 14.8 µM and above 50 µM, respectively.

Turning to `COc1ccccc1/C=C/C(=O)c1c(O)cc(O)cc1OC`, the results for the IC50 in the test on A549, in the test with HepG2 and in the test with HeLa were 47.7 µM, 15.3 µM and 43.6 µM, respectively.

Turning to `COc1cc(/C=C/C(=O)c2c(OC)cc(O)c(CC=C(C)C)c2O)ccc1O`, the IC50 stood at 11.8 µM in the test with A549, 21.7 µM with HepG2 and 33.8 µM with HeLa.

Take `COc1cc(OC)c(C(=O)/C=C/c2ccc(OC)c(OC)c2OC)c(OC)c1`: the IC50 in the test on A549 is 44.3 µM; in the test with HepG2, above 50 µM; in the test on HeLa, above 50 µM.

In the case of `COc1cc(O)cc(O)c1C(=O)/C=C/c1ccc([N+](=O)[O-])cc1`, the values for the half-inhibitory concentration (IC50) with A549, with HepG2 and with HeLa were above 50 µM, 41 µM and above 50 µM, respectively.

Regarding `COc1cc(/C=C/C(=O)c2c(O)cc(O)cc2OC)ccc1O`, the IC50 with A549, with HepG2 and in the test with HeLa was above 50 µM each time.
